# Compound activity from PubChem BioAssay.
# RGS4 pot = potentiators or activators of RGS4. HEK293 M3R/inducible RGS4, carbachol calcium flux Fluo4; hits give low values. B-score at 10 µM. 0.92% of 310,000 active. AID 463111;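 active means B-score of the integrated calcium signal more than 4 SD below the library mean, with starting fluorescence not abnormally high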;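 further: negative B-score means reduced calcium response which marks RGS4 activation or potentiation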
#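 test system = HEK293 cells with stable M3R and inducible RGS4 | schedule = recording 10 s baseline at 1 Hz, 100 s post-agonist | technique = Fluo4-AM (2 µM) calcium-flux fluorescence, kinetic read | measure = Agonist-evoked peak-minus-minimum fluorescence over baseline, integrated ratio, B score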
# MrgX1 agonist = agonists of human MrgX1 receptor. Q96LB2. MrgX1-HEK293 cells, Fluo-4 calcium fluorescence, agonist mode; hits give high values. B-score at 10 µM. 0.44% of 310,000 active. AID 588627;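 active means calcium response B-score plate-corrected fluorescence ratio at least 3 library SD, with starting fluorescence B-score inside 5 SD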
# Target sequence (Q96LB2 whole entry, looked up): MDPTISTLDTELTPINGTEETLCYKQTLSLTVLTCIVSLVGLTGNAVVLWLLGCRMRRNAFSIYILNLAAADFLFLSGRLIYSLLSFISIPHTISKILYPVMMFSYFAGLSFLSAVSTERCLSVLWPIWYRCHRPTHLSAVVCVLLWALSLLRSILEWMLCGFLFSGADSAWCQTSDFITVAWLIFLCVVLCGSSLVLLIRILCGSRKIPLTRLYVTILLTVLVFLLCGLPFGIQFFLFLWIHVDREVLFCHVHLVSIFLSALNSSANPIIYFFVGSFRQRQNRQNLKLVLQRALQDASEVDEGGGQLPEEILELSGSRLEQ
#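 System: HEK293 cells stably expressing human MrgX1 receptor; Dosing: test compound in the initial addition of three; Schedule: overnight plating, then 30 min 37 °C plus 30 min room-temperature dye loading; Detection: kinetic calcium dye fluorescence, Fluo-4 NW; Controls: per-plate positive and negative controls for Z′ factor.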
# MrgX1 antagonist = human MrgX1 receptor antagonism, primary screen; Q96LB2; B-score at 10 µM; 1.3% of 310,000 active; MRGX1-HEK293 calcium flux, Fluo-4, BAM8-22 antagonism; hits give low values;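 active means calcium-response B-score plate-corrected more than 3 library SD below zero, starting fluorescence within 5 deviations, no agonist response on first addition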;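 further: peak minus trough fluorescence over baseline after final BAM8-22 challenge near maximal dose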
# MrgX1 PAM = allosterically activates human MrgX1 receptor signaling; Q96LB2; MrgX1-HEK293, Fluo-4 calcium flux, FDSS; hits give high values; B-score at 10 µM; 0.63% of 310,000 active; AID 588675;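 active means plate-corrected calcium response at least 3 library SD above typical, normal starting fluorescence, not activating the receptor alone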;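 further: compound read alongside a low EC10 to EC30 dose of BAM8-22 agonist; peak minus trough fluorescence over baseline measured at the second addition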
# RGS4 block = human RGS4 inhibition; B-score at 10 µM; P49798; HEK293 M3R/RGS4 inducible, Fluo-4 calcium flux; hits give high values; triggered by carbachol at its EC20; 0.45% of 310,000 active;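 active means B-score, a plate-corrected calcium signal, over three deviations above library mean, with baseline fluorescence within five deviations of library mean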;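 further: RGS4 expression induced by doxycycline in cells with stable M3 receptor; B-score is computed from the integrated fluorescence ratio over baseline after carbachol; higher B-score means a larger calcium signal and so more RGS4 inhibition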
# Target sequence (P49798 whole entry, looked up): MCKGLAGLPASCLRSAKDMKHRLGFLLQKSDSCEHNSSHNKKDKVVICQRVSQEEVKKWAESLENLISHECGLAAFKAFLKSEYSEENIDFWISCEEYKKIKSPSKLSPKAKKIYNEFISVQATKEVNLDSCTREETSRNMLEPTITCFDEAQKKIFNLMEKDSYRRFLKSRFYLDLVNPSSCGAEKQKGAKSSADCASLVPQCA
# MrgX1 PAM conf = confirmation of human MrgX1 receptor positive allosteric modulators; shares compounds with MrgX1 PAM; MrgX1-HEK293, Fluo-4 calcium fluorescence, FDSS; activation (ratio percentage), % at 10 µM; 13% of 1,200 active; AID 602413;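 active means ratio at least 3 SD above the weak peptide control, stable starting fluorescence, no direct agonism earlier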;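 further: compound followed by low BAM8-22 agonist challenge near EC20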
# HEK293 Ca flux = counter-screen for MrgX1 antagonists: effect in parental HEK293 cells | 2% of 4,000 active | shares compounds with MrgX1 antagonist | Fluo-4 calcium fluorescence, FDSS | fluorescence ratio F(max-min)/F0 at 10 µM;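 active means duplicate-averaged calcium fluorescence ratio at least three times the standard deviation of buffer wells, a nonspecific response in parental cells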
# HEK293 Ca counter = activity in parental HEK293 cells without MrgX1 | 0.4% of 4,000 active | parental HEK293 calcium flux, Fluo-4 fluorescence ratio; hits give high values | fluorescence ratio F(max-min)/F0 at 10 µM | shares compounds with MrgX1 antagonist;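 active means calcium fluorescence ratio, averaged over duplicates, at least 3 SD of the buffer-well ratio, meaning a nonspecific response in receptor-free cells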;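 further: untransfected parental HEK293 lacking MrgX1 used as counterscreen for MrgX1 allosteric activators; fluorescence change taken during the second addition on a kinetic imager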
# HEK293 Ca cntr2 = MrgX1 activator counter-screen hit in parental HEK293 cells. shares compounds with MrgX1 antagonist. Fluo-4 calcium fluorescence (FDSS); hits give high values. AID 624115. fluorescence ratio F(max-min)/F0 at 10 µM. 8.7% of 4,000 active;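 active means calcium fluorescence ratio at least three times the spread of buffer wells, meaning a non-specific response in parental cells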
# Active calls of the source: *; i = inactive; / = not tested or not shown. Compounds with a hit are over-represented: about 3.5% of the library has one in this group of screens.
SMILES,RGS4 pot,MrgX1 agonist,MrgX1 antagonist,MrgX1 PAM,RGS4 block,MrgX1 PAM conf,HEK293 Ca flux,HEK293 Ca counter,HEK293 Ca cntr2
N#CC1=C(N)Oc2c(ccc3ccccc23)C1c1ccsc1 (configuration not stated),i,i,i,14*,i,i,i,i,i
CC12CCC(=O)N1C(C(=O)OCc1c(Cl)cccc1Cl)CS2 (configuration not stated),i,i,i,6.5*,i,i,i,i,i
COc1cccc(/C=N/n2c(SC)nnc2-c2ccccc2)c1O,i,i,i,20*,i,154%*,i,i,i
Cc1cc(C)c(S(=O)(=O)NCc2cccnc2)cc1C,i,i,i,i,i,/,/,/,/
O=C(CNC(=O)c1ccccc1)OC1CCCCC1,i,i,i,i,i,/,/,/,/
O=C(CC1C(=O)NCCN1Cc1ccccc1)NCCN1CCCCC1=O (configuration not stated),i,i,i,9.4*,i,i,i,i,i
O=C(Nc1cccc(F)c1)Nc1ccnn1C1CCN(C(=O)CCN2CCCO2)CC1,i,i,i,i,i,/,/,/,/
Cn1c(CN2CCCC2)nc2cc(NC(=O)c3ccc(Cl)cc3)ccc21,i,i,i,9*,i,i,i,i,i
O=C(NCCC(=O)N(CCc1ccccc1)Cc1ccccc1)c1ccc([N+](=O)[O-])cc1,i,i,i,i,i,/,/,/,/
COc1ccc(C)cc1NC(=O)C1CCN(C(=O)Cc2ccccc2)CC1,i,i,i,11*,i,i,i,i,i
Cc1cccc(N2CCN(C(=O)C3CC(=O)N(C4CCCC4)C3)CC2)c1C (configuration not stated),i,i,i,i,i,/,/,/,/
CC/C(=N/O)C(=O)c1ccc(Br)cc1,i,i,i,i,i,/,/,/,/
Cc1cc(Cl)ccc1OC(C)C(=O)Nc1ccccc1N1CCOCC1 (configuration not stated),i,i,i,15*,i,i,i,i,i
O=C(NC(=S)Nc1ccccc1Br)c1ccco1,i,i,i,i,i,/,/,/,/
Cc1ccc(C(CNS(=O)(=O)c2ccc(Br)cc2)N2CCN(C)CC2)cc1 (configuration not stated),i,i,i,i,i,/,/,/,/
CCCCCc1cc(=O)oc2c(C(CCN(CC)CC)c3ccc(N(C)C)cc3)c(OC)cc(OC)c12 (configuration not stated),i,i,i,i,i,/,/,/,/
COc1ccccc1C(=O)OCC(=O)Nc1ccccc1OC(F)F,i,i,i,7.4*,i,i,i,i,i
O=C(NCc1ccccn1)c1ccc(Cl)cc1Cl,i,i,i,i,i,/,/,/,/
O=C(CCc1nc(-c2ccccc2)c(-c2ccccc2)o1)OCc1ccc(Br)cc1,i,i,i,20*,i,i,i,i,i
CC(=O)c1ccc(NC(=O)/C(=C\c2cccs2)NC(=O)c2ccco2)cc1,i,i,i,i,i,/,/,/,/
O=C(CSc1nnnn1C1CCCC1)Nc1ccccc1N1CCOCC1,i,i,i,7.9*,i,i,i,i,i
COc1ccccc1COc1ccc2c(C)c(CC(=O)O)c(=O)oc2c1C,i,i,i,13*,i,i,i,i,i
CC(C)c1ccc(NC(=O)CCNC(=O)Cn2cnc3ccccc3c2=O)cc1,i,i,i,i,i,/,/,/,/
Cc1ccccc1Oc1ncnc2oc(-c3ccccc3)cc12,i,i,i,18*,i,44%*,i,i,i
C=C(C)COc1ccc(-c2[nH]ncc2-c2ccc(Br)cc2)c(O)c1,i,i,i,19*,i,10%*,i,i,i
SMILES,RGS4 pot,MrgX1 agonist,MrgX1 antagonist,MrgX1 PAM,RGS4 block,MrgX1 PAM conf,HEK293 Ca flux,HEK293 Ca counter,HEK293 Ca cntr2
Cc1ccccc1Nc1nc(N)nc(CSc2nc3ccccc3s2)n1,i,i,i,8.8*,i,i,i,i,i
N#CC1=C(N)SC(N)=C(C#N)C1c1ccc(C(F)(F)F)cc1,i,i,i,i,i,/,/,/,/
COc1cc(/C=C2/C(=N)N3N=C(CC(=O)N4CCOCC4)SC3=NC2=O)ccc1OCc1ccccc1,i,i,i,19*,i,12%*,i,i,i
COc1ccc(-c2cn3c(C)c(C(=O)N4CCCc5ccccc54)sc3n2)cc1,i,i,i,8*,i,i,i,i,i
Cc1ccccc1Nc1nc(N)nc(CN2CCN(Cc3ccc4c(c3)OCO4)CC2)n1,i,i,i,8*,i,i,i,i,i
COc1ccccc1CNC(=O)c1oc2ccccc2c1C,i,i,i,6.7*,i,i,i,i,i
CC(C)(CNC(=O)c1ccc(-c2ccccc2Cl)o1)N1CCOCC1,i,i,i,i,i,/,/,/,/
Fc1ccc(-c2cc(C(F)(F)F)nc(-n3cccn3)n2)cc1,i,i,i,8.2*,i,32%*,i,i,i
COc1cccc(/C=C2/C(=O)NN(c3ccc(Br)cc3)C2=O)c1O,i,i,i,i,i,/,/,/,/
O=C(Cn1ncc2c3ccccc3n(Cc3ccc(Cl)cc3)c2c1=O)NCCCN1CCCC1=O,i,i,i,i,i,/,/,/,/
O=C(C1CCC(Cn2c(=S)[nH]c3ccccc3c2=O)CC1)N1CCN(c2ccccn2)CC1 (configuration not stated),i,i,i,i,i,/,/,/,/
Cc1nc2cc3c(cc2c(C)c1C(=O)OC(C)C)OCO3,i,i,i,7.1*,i,i,i,i,i
COc1ccc(Nc2cc(C)c3ccccc3n2)cc1,i,i,i,16*,i,18%*,i,i,i
CCN1CCN(S(=O)(=O)c2cc3c(cc2Cl)NC(=O)CO3)CC1,i,i,i,i,i,/,/,/,/
